Here are results for 21 compounds from ChEMBL document CHEMBL1938338, “In vitro inhibition of translation initiation by N,N'-diarylureas--potential anti-cancer agents” (Bioorg Med Chem Lett, 2012).

Series [1] is described as follows: Antiproliferative activity against mouse KLN205 cells after 5 days by SRB assay. It counts as functional, cell-based. The settings on record: 120 h. In outline:
(§1)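 Adherent cells were exposed for 5 days to four concentrations (0.54, 1.8, 6, 20 µM), each point in triplicate. Cells were fixed in cold 10% TCA, stained with 0.4% SRB in 1% acetic acid and solubilized in 10 mM Tris pH 10, then A490 was read. Time-zero plates were included. IC50 is 50% growth inhibition from 100×(T−T0)/(C−T0).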

A short description of series [2]: Antiproliferative activity against human CRL2351 cells after 5 days by SRB assay. The format is functional, cell-based. The settings on record: 120 h. The gist of the method:
as §1

Series [3] deals with Eukaryotic translation initiation factor 2-alpha kinase 1 (Homo sapiens) (UniProt Q9BQI3). As to the kind of experiment: Activation of EIF2alpha kinase in human CRL2351 cells assessed as reduction in eIF2-GTP-initiator methionine tRNA ternary complex measuring increase in firefly/renilla luciferase ratio at 10 uM after 16 hrs by dual luciferase reporter gene assay relative to control. The format is cell-based. The gist of the method: (§2)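 CRL-2351 cells (10^4 per well) were transiently transfected one day after seeding with the bidirectional pBISA-DL(ATF-4) firefly/renilla luciferase plasmid (Lipofectamine 2000). After 16 h compound exposure, lysates were read by Dual-Glo luciferase. F/R ratio was normalized to DMSO vehicle (F/R = 1). Runs were dose-response with at least four points, in triplicate.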

The nature of series [4]: Antiproliferative activity against human CRL2813 cells after 5 days by SRB assay. The settings on record: CRL2813, 120 h. It counts as functional, cell-based. In outline: as §1
The target in series [5] is Eukaryotic translation initiation factor 2-alpha kinase 1 (Homo sapiens) (UniProt Q9BQI3). As to the kind of experiment: Activation of EIF2alpha kinase in human CRL2351 cells assessed as reduction in eIF2-GTP-initiator methionine tRNA ternary complex measuring increase in firefly/renilla luciferase ratio at 20 uM after 16 hrs by dual luciferase reporter gene assay relative to control. The format is cell-based. In outline: as §2

The target is the same in series [6]. The series can be described thus: Activation of EIF2alpha kinase in human CRL2351 cells assessed as reduction in eIF2-GTP-initiator methionine tRNA ternary complex measuring increase in firefly/renilla luciferase ratio at 2.5 to 20 uM after 16 hrs by dual luciferase reporter gene assay relative to control. It counts as cell-based. In outline:
as §2

The target is the same in series [7]. The series can be described thus: Activation of EIF2alpha kinase in human CRL2351 cells assessed as CHOP protein expression at 5 uM […] by Western blot analysis. The format is cell-based. In outline:
(§3)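 Cells were grown to 70% confluency in serum-containing medium without antibiotics, then treated (KLN at 20 µM, CRL-2351 at 5 µM) for 6 h. They were washed in cold PBS and lysed on ice for 1 h. Protein was measured by BCA. SDS-PAGE immunoblots were probed for phospho-Ser51 eIF2α, total eIF2α, CHOP and β-actin.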

Series [8] has the same target. The series can be described thus: Activation of EIF2alpha kinase in human CRL2351 cells assessed as reduction in eIF2-GTP-initiator methionine tRNA ternary complex measuring increase in firefly/renilla luciferase ratio at 2.5 uM after 16 hrs by dual luciferase reporter gene assay relative to control. The format is cell-based. The gist of the method:
as §2

The target is the same in series [9]. As to the kind of experiment: Activation of EIF2alpha kinase in human CRL2351 cells assessed as phosphorylation of eIF2alpha at 5 uM […] by Western blot analysis. It counts as cell-based. The gist of the method:
as §3

For series [10], the target named is Eukaryotic translation initiation factor 2-alpha kinase 1 (Mus musculus) (UniProt Q9Z2R9). The series can be described thus: Activation of EIF2alpha kinase in mouse KLN205 cells assessed as phosphorylation of eIF2alpha at 20 uM […] by Western blot analysis. It counts as cell-based. The gist of the method:
as §3

The nature of series [11]: Aqueous solubility of compound. It counts as physicochemical. As to conditions: buffer.
Series [12] addresses Eukaryotic translation initiation factor 2-alpha kinase 1 (Mus musculus) (UniProt Q9Z2R9). As to the kind of experiment: Activation of EIF2alpha kinase in mouse KLN205 cells assessed as CHOP protein expression at 20 uM after […] by Western blot analysis. The format is cell-based. The gist of the method:
as §3

The target is the same in series [13]. As to the kind of experiment: Activation of EIF2alpha kinase in mouse KLN205 cells assessed as CHOP mRNA expression at 20 uM after 5 hrs by PCR analysis. It counts as cell-based.
For series [14] the target is unchanged. The series can be described thus: Activation of EIF2alpha kinase in mouse KLN205 cells assessed as reduction in eIF2-GTP-initiator methionine tRNA ternary complex measuring increase in firefly/renilla luciferase ratio at 20 uM after 16 hrs by dual luciferase reporter gene assay relative to control. It counts as cell-based. In outline: (§4)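 KLN-205 cells were stably transfected with the bidirectional pBISA-DL(ATF-4) firefly/renilla luciferase reporter: 10^5 cells were seeded per 60-mm dish, transfected the next day and selected with antibiotics. After 16 h compound exposure, lysates were read by Dual-Glo luciferase. F/R ratio was normalized to DMSO vehicle (F/R = 1).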

The target in series [15] is Eukaryotic translation initiation factor 2-alpha kinase 1 (Homo sapiens) (UniProt Q9BQI3). As to the kind of experiment: Activation of EIF2alpha kinase in human CRL2351 cells assessed as CHOP mRNA expression at 5 uM after 5 hrs by PCR analysis. It counts as cell-based.
Series [16] shares this target. As to the kind of experiment: Activation of EIF2alpha kinase in human CRL2351 cells assessed as reduction in eIF2-GTP-initiator methionine tRNA ternary complex measuring increase in firefly/renilla luciferase ratio at 5 uM after 16 hrs by dual luciferase reporter gene assay relative to control. The format is cell-based. In outline:
as §2

For series [17], the target named is Eukaryotic translation initiation factor 2-alpha kinase 1 (Mus musculus) (UniProt Q9Z2R9). The series can be described thus: Activation of EIF2alpha kinase in mouse KLN205 cells assessed as reduction in eIF2-GTP-initiator methionine tRNA ternary complex measuring increase in firefly/renilla luciferase ratio at 2.5 to 80 uM after 16 hrs by dual luciferase reporter gene assay relative to control. It counts as cell-based. The gist of the method: as §4

Series [18] deals with Eukaryotic translation initiation factor 2-alpha kinase 1 (Homo sapiens) (UniProt Q9BQI3). As to the kind of experiment: Activation of EIF2alpha kinase in human CRL2351 cells assessed as reduction in eIF2-GTP-initiator methionine tRNA ternary complex measuring increase in firefly/renilla luciferase ratio at 2.5 to 80 uM after 16 hrs by dual luciferase reporter gene assay relative to control. The format is cell-based. In outline:
as §2

For series [19] the target is unchanged. The series can be described thus: Activation of EIF2alpha kinase in human CRL2351 cells assessed as reduction in eIF2-GTP-initiator methionine tRNA ternary complex measuring increase in firefly/renilla luciferase ratio at 40 uM after 16 hrs by dual luciferase reporter gene assay relative to control. The format is cell-based. In outline: as §2
In series [20] the target is Eukaryotic translation initiation factor 2-alpha kinase 1 (Mus musculus) (UniProt Q9Z2R9). As to the kind of experiment: Activation of EIF2alpha kinase in mouse KLN205 cells assessed as reduction in eIF2-GTP-initiator methionine tRNA ternary complex measuring increase in firefly/renilla luciferase ratio at 5 uM after 16 hrs by dual luciferase reporter gene assay relative to control. It counts as cell-based. The gist of the method:
as §4

Activity calls are given as the source filed them. The rule behind the calls is not given here.

Chain of Eukaryotic translation initiation factor 2-alpha kinase 1 (Mus musculus) (Q9Z2R9 whole entry): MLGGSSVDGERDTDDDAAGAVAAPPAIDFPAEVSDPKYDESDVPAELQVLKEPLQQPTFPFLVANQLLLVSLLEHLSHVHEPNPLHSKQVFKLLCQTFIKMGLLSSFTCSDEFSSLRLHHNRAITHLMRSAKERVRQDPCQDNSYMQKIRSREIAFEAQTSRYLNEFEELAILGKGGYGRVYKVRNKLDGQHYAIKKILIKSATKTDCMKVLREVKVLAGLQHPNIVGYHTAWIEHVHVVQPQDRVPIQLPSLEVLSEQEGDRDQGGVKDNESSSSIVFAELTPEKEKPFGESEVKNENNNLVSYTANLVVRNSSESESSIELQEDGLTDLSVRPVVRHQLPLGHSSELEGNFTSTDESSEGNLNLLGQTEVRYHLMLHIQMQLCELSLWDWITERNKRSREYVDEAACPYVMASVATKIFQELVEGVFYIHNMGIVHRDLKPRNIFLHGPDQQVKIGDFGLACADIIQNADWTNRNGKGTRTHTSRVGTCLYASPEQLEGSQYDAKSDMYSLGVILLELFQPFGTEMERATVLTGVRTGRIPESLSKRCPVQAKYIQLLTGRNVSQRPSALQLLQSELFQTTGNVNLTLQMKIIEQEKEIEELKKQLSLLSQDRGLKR
Chain of Eukaryotic translation initiation factor 2-alpha kinase 1 (Homo sapiens) (Q9BQI3 whole entry): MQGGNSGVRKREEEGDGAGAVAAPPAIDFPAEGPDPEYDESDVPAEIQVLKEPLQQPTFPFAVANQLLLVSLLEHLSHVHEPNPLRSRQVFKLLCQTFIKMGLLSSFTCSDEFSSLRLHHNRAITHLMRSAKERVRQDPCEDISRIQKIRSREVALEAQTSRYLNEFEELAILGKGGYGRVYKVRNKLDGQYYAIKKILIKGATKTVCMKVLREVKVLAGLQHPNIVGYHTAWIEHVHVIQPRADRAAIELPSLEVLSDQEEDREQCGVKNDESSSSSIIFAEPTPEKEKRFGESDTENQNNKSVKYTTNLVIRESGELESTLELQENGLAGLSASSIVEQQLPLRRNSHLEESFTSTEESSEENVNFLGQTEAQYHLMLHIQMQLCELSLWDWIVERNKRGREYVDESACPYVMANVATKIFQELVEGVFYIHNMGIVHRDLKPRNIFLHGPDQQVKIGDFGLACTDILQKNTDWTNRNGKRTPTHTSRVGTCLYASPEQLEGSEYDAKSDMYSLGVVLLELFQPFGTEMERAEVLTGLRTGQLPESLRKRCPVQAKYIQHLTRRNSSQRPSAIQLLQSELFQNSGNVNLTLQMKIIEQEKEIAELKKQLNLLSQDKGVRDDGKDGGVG

With `Cc1ccc(NC(=O)Nc2cc(C(F)(F)F)cc(C(F)(F)F)c2)cc1OCCN(C)C`, the figures for the 50% inhibitory concentration (IC50) in series [1], in series [2] and in [4] were 8.9 µM, 2.4 µM and 7.6 µM, respectively. Besides, the Ratio in [3] was found to be 9.

`Cc1ccc(NC(=O)Nc2cc(C(F)(F)F)cc(C(F)(F)F)c2)cc1O`: the results for the 50% inhibitory concentration (IC50) in series [1], in [2] and in [4] were 15.7 µM, 2.8 µM and 1.2 µM, respectively.

With `Cc1ccc(NC(=O)Nc2ccc(Cl)c(Cl)c2)cc1O`, the concentration for half-maximal inhibition (IC50) in series [1] was over 20 µM; in series [2], 7.5 µM; in series [4] it was 2.3 µM. Moreover, in series [5], the Ratio is 11.

As to `Cc1ccc(NC(=O)Nc2ccc(Cl)c(C(F)(F)F)c2)cc1OCCN1CCOCC1`, the concentration for half-maximal inhibition (IC50) in [1] was over 20 µM; in series [2], 2.6 µM; in series [4] it was 1.1 µM.

`Cc1ccc(NC(=O)Nc2ccc(Cl)c(Cl)c2)cc1OCCN1CCNCC1`: in [6], the result was Active. Besides, the IC50 was over 20 µM in [1], 5 µM in series [2] and 5.2 µM in series [4].

For `Cc1ccc(NC(=O)Nc2ccc(Cl)c(Cl)c2)cc1OCCN1CCOCC1`, in series [6], the result was Active. Besides, the concentration for half-maximal inhibition (IC50) in series [1] is over 20 µM; in series [2], 2.4 µM; in series [4], 12 µM.

In the case of `Cc1ccc(NC(=O)Nc2cc(C(F)(F)F)cc(C(F)(F)F)c2)cc1OCCN1CCNCC1`, the IC50 was over 20 µM in series [1], 4.2 µM in series [2] and 3.2 µM in series [4]. Also, the Ratio in series [3] is 9.

Turning to `Cc1ccc(NC(=O)Nc2ccc(Cl)c(C(F)(F)F)c2)cc1OCCN(C)C`, the figures for the half-maximal inhibitory concentration (IC50) in series [1], in [2] and in [4] were 13.6 µM, 2.4 µM and 2.3 µM, respectively.

With `Cc1ccc(NC(=O)Nc2ccc(Cl)c(C(F)(F)F)c2)cc1O`, the figures for the IC50 in [1], in series [2] and in series [4] were over 20 µM, 9.5 µM and 1.6 µM, respectively. Also, the Ratio in series [3] came out at 11.

Turning to `O=C(Nc1cc(C(F)(F)F)cc(C(F)(F)F)c1)Nc1cc(C(F)(F)F)cc(C(F)(F)F)c1`, the outcome in series [7], in series [9], in [10], in [12], in series [13] and in series [14] was Active. For the same compound, the result in series [15] was Active. Besides, the Ratio in [8] was 11. Besides, the values for the half-maximal inhibitory concentration (IC50) in [1], in [2] and in series [4] were 4.2 µM, 1.8 µM and 0.3 µM, respectively. Besides, the solubility entry in [11] was “Insoluble”.

`COc1cc(NC(=O)Nc2ccc(Cl)c(Cl)c2)ccc1C`: the outcome in series [7], in series [6], in [9], in series [10], in [12] and in [13] was inactive. For the same compound, in series [15], the result was inactive. For the same compound, the values for the IC50 in series [1], in series [2] and in [4] were over 20 µM, 0.8 µM and 0.5 µM, respectively. The Ratio in [16] was under 2.

For `COc1cc(NC(=O)Nc2ccc(Cl)c(C(F)(F)F)c2)ccc1C`, the IC50 is 18.6 µM in [1], 2.3 µM in series [2] and 2.8 µM in [4]. In addition, in series [16], the Ratio was found to be 8.

For the compound `Cc1ccc(NC(=O)Nc2ccc(Cl)c(C(F)(F)F)c2)cc1OCCN1CCNCC1`, the IC50 in [1] was over 20 µM; in series [2], 1.8 µM; in series [4] it was 2.5 µM.

With `O=C(Nc1cc(C(F)(F)F)cc(C(F)(F)F)c1)Nc1ncccc1O`, the half-maximal inhibitory concentration (IC50) in series [1] stood at 14.8 µM; in series [2], 0.7 µM; in [4], 0.6 µM.

Take `O=C(Nc1ccc(Cl)c(C(F)(F)F)c1)Nc1ccc(Cl)c(C(F)(F)F)c1`: in series [8], the Ratio came to 11. Besides, the 50% inhibitory concentration (IC50) in series [1] was determined as 1.3 µM; in series [2], 2.4 µM; in series [4], 1.8 µM. Also, in series [11], the solubility result is reported as “Insoluble”.

For the compound `O=C(Nc1ccc(Cl)c(Cl)c1)Nc1ccc(Cl)c(Cl)c1`, the IC50 was over 20 µM in series [1], 2.4 µM in [2] and 1 µM in series [4]. Further, in [11], the solubility result was “Insoluble”. The Ratio in [16] amounted to 11.

As to `O=C(Nc1ccc(Cl)c(C(F)(F)F)c1)Nc1ncccc1O`, the outcome in series [17], in series [7], in series [18], in series [9], in series [10] and in series [12] was Active. For the same compound, the result in series [13] and in series [15] was Active. Moreover, the figures for the 50% inhibitory concentration (IC50) in [1], in series [2] and in series [4] were 15.4 µM, 0.8 µM and 0.6 µM, respectively.

As for `Cc1ccc(NC(=O)Nc2cc(C(F)(F)F)cc(C(F)(F)F)c2)cc1OCCN1CCOCC1`, the figures for the IC50 in series [1], in series [2] and in series [4] were 18.8 µM, 2.3 µM and 0.8 µM, respectively. The Ratio in series [3] was found to be 10.

For `O=C(Nc1ccc(Cl)c(Cl)c1)Nc1ncccc1O`, the Ratio in series [19] was 12. Moreover, the IC50 was over 20 µM in series [1], 1.4 µM in series [2] and 1.6 µM in [4].

Turning to `Cc1ccc(NC(=O)Nc2ccc(Cl)c(Cl)c2)cc1OCCN(C)C`, the result in series [6] was Active. Further, the half-maximal inhibitory concentration (IC50) in series [1] is 14.7 µM; in series [2] it was 4.1 µM; in [4], 5.8 µM.

Regarding `COc1cc(NC(=O)Nc2cc(C(F)(F)F)cc(C(F)(F)F)c2)ccc1C`, the outcome in series [7], in series [9], in series [10], in series [20], in series [12] and in [13] was Active. Further, the result in series [15] was Active. Besides, the half-maximal inhibitory concentration (IC50) in [1] came out at 6.6 µM; in [2], 1.8 µM; in [4] it was 0.5 µM. In series [16], the Ratio came out at 9.
